# XBP1 UPR activ: adaptive UPR (XBP1) activation; 0.33% of 330,000 active; CHO-XBP1 luciferase reporter, IRE1-XBP1 UPR activation, luminescence; percent of tunicamycin response, DMSO as zero; activation, % at 20 µM;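 active = versus positive control, 20 µM dose yields 30% or more activation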;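 also: 100% = tunicamycin at 10 µg/mL and 0% = DMSO only wells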
#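 Assay system: IRE1-XBP1 luciferase reporter CHO line. Input: 1000 cells/well. Buffer or medium: F12 with 10% serum. Doses: 20 µM, 1% DMSO. Times: overnight seeding at 37 °C, 6 h compound treatment at 37 °C. Technique: Steady-Glo luciferase glow luminescence, 10 min after reagent addition.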
# ABHD5-PLIN5 inh: ABHD5-PLIN5 protein interaction inhibition; Q00G26+Q8WTS1; Split G. princeps luciferase complementation, luminescence, 4 h; inhibition, % at 4 µM; 0.78% of 360,000 active;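 active = inhibition above the mean inhibition across every tested compound plus 3 SD, cut at about 22% in these data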;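 also: 0% = DMSO only wells and the 100% control is not disclosed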
# Target sequence (Q00G26 whole entry, looked up): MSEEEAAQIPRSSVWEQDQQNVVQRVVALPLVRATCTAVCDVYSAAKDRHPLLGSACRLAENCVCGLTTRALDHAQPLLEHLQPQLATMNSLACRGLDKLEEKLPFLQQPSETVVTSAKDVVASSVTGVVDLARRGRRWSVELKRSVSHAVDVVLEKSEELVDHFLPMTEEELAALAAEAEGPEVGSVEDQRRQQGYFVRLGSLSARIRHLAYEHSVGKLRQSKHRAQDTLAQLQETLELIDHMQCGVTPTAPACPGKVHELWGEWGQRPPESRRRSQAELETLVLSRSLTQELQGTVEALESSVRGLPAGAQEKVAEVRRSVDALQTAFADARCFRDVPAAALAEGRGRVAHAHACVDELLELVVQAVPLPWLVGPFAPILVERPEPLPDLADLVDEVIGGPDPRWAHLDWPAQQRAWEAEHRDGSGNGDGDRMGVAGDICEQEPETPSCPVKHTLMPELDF
# Target sequence (Q8WTS1 whole entry, looked up): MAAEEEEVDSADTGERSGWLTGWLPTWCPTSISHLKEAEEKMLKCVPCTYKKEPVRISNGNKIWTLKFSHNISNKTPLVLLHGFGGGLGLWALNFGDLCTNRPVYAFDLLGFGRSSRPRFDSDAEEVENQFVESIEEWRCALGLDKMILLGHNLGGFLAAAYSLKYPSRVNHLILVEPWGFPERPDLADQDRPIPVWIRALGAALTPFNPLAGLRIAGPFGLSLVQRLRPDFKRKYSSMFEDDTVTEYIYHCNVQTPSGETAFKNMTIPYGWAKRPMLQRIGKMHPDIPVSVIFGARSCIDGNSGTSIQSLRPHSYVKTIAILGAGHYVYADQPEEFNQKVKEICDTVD
# UPR CHOP act: apoptotic UPR (CHOP) activation | CHO-CHOP luciferase reporter, luminescence; percent of tunicamycin response over DMSO baseline | activation, % at 10 µM | 0.34% of 330,000 active | AID 449763;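 active = at 10 µM dose, activation of 40% or more, normalized to positive control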;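 also: 100% = tunicamycin at 10 µg/mL and 0% = DMSO alone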
#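 Assay system: CHO-CHOP cells, stable luciferase reporter of PERK-eIF2a-CHOP signalling / Buffer or medium: F12 plus 10% serum / Compound dosing: one dose, 10 µM in 0.5% DMSO / Times: 6 h compound treatment, 37 °C / Technique: luciferase luminescence / Read-out: % reporter activation, DMSO baseline versus tunicamycin full activation / Benchmarks: tunicamycin and DMSO controls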
# Exocytosis inh: blocks lytic granule exocytosis | TALL-104 LAMP-1 surface exposure, flow cytometry; cells stimulated with thapsigargin and PMA | inhibition, % at 10 µM | 0.66% of 360,000 active;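 active = inhibition above about 55%, limit read from the data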
# Mdm2-MdmX inh: inhibitors of human Mdm2/MdmX interaction. O15151+Q00987. SaOS-2 split-luciferase Mdm2/MdmX complementation, luminescence. inhibition, % at 8 µM. 3% of 330,000 active. AID 485346;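 active = inhibition of at least 50% at 8 µM in the primary screen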
# Mdm2 MdmX conf: human Mdm2/MdmX binding inhibition, confirmed | shares compounds with Mdm2-MdmX inh | luminescent assay | inhibition, % at 8 µM | 55% of 10,000 active | AID 489028; in the data active = inhibition above about 40%
# FLuc counter: inhibits full-length luciferase, flagging false Mdm2/MdmX hits; SaOS-2 full-length luciferase counterscreen, luminescence; shares compounds with Mdm2-MdmX inh; inhibition, % at 8 µM; 77% of 6,200 active;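 active = mean inhibition at 8 µM reaching about 37%, which flags the compound as non-specific, limit read from the data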;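 also: p53-null SaOS-2 cells with luciferase driven by a doxycycline-inducible promoter; compound on cells about two nights before reading with doxycycline added after day one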
# * marks the source's active call; other numbers are inactive results; nt = no result shown. Rows were chosen to be rich in hits. Some 4% of all compounds tested hit in one or more screens of this group.
SMILES,XBP1 UPR activ,ABHD5-PLIN5 inh,UPR CHOP act,Exocytosis inh,Mdm2-MdmX inh,Mdm2 MdmX conf,FLuc counter
O=C(CCN1C(=O)/C(=C/c2ccccc2)SC1=S)Nc1cccnc1,-1,1,3,10,-5,nt,nt
N=c1c2c(-c3ccccc3)c(-c3ccccc3)n(Cc3ccco3)c2ncn1CCCN1CCOCC1,4,3,-1,43,100*,88*,56*
C[C@@]12C(=O)Nc3ccccc3C(=O)N1[C@H]1c3cc(Br)ccc3OC[C@@H]1[C@@H]2c1ccccc1,1,1,0,9,63*,53*,31
CCCNC(=O)C/C(C)=N/NC(=O)COc1ccc(C)cc1Br,-1,-3,0,0,4,nt,nt
NS(=O)(=O)c1ccc(N2N=C(c3ccccc3)CC2c2cccc(Br)c2)cc1 (stereo not given),3,1,3,8,28,nt,nt
N#Cc1c(N)nc(SCC(=O)NCCc2ccccc2)c(C#N)c1-c1cccs1,1,-6,-3,-1,63*,15,nt
CCOC(=O)NC(=O)CSc1nc(C)cc(C(F)(F)F)c1C#N,2,2,3,2,59*,15,nt
CCN(C(=O)c1cnc(NC(C)C)cc1C(F)(F)F)c1ccc(Cl)cc1,-2,-1,-1,8,-13,nt,nt
Nc1ccc2c(c1)C(=O)C(=O)c1ccccc1-2,-8,14,-8,51,98*,99*,1
CCC(=O)NC(c1cccs1)c1cc(Cl)c2cccnc2c1O (stereo not given),4,6,2,-2,86*,76*,21
C(=N\Nc1nc(-c2ccccn2)nc2ccccc12)/c1ccccc1,13,nt,527*,nt,80*,89*,26
O=C(Nc1ccc2c(c1)CCC2)c1cnn2c1NC(c1ccco1)CC2C(F)(F)F (stereo not given),-1,14,2,-5,88*,54*,79*
O=c1c2ccccc2nc(-c2ccc(Cl)c(Cl)c2)n1O,0,-1,1,3,82*,64*,27
O=C(Nc1ccc(Cl)cc1Cl)NC1CCN(S(=O)(=O)c2ccc(F)cc2)CC1,4,5,-1,11,51*,42*,59*
CCN(CC)c1ccc(/C=C(/C#N)c2nc3ccc(C)cc3[nH]2)c(OC(C)C)c1,6,7,1,2,52*,44*,79*
Fc1ccc(NC(=S)Nc2ccc(F)c(Cl)c2)cc1Cl,1,-9,3,1,64*,28,nt
COc1ccc(-c2cccc(-c3cc(=O)oc4cc(OC)cc(OC)c34)c2)cc1,26,11,1,1,78*,54*,68*
CCOC(=O)/C=C/C(=O)Nc1ccc(Oc2ccccc2)cc1,7,1,9,24,56*,55*,24
CCOc1ccc(NC(=O)CN2C(=O)NC(CCc3ccccc3)C2=O)cc1OCC (stereo not given),-4,-9,0,-11,14,nt,nt
COCCNC(=O)C(c1ccc(C)cc1)N(Cc1ccco1)C(=O)CCC(=O)Nc1ccccn1 (stereo not given),-3,-7,0,-10,-9,nt,nt
CCCCc1cc(=O)oc2cc(OS(C)(=O)=O)ccc12,-3,2,-1,-1,7,nt,nt
O=C(NCc1ccco1)c1nn2c(C(F)(F)F)cc(-c3cccs3)nc2c1Cl,4,3,-2,-1,16,nt,nt
O=S(=O)(Nc1ccc(Br)cc1)c1cccc2nonc12,-5,2,-1,-1,14,nt,nt
COC(=O)c1sccc1NC(=O)/C=C/c1ccc(Cl)cc1Cl,1,18,1,-4,56*,-52,nt
Cc1ccc(C(=O)NCCc2csc(-c3cccnc3)n2)cc1,3,-13,1,0,-8,nt,nt
SMILES,XBP1 UPR activ,ABHD5-PLIN5 inh,UPR CHOP act,Exocytosis inh,Mdm2-MdmX inh,Mdm2 MdmX conf,FLuc counter
CCOC(=O)Cn1c(=NC(=O)c2nc3ccccc3s2)sc2cc(S(N)(=O)=O)ccc21,7,-1,0,-10,63*,18,nt
Cc1cnc(NC(=O)COc2ccccc2Cl)s1,-6,5,-8,-2,53*,36,nt
CCOC(=O)C1=CN(Cc2cccc(F)c2)S(=O)(=O)N(C)C1c1ccc(C(F)(F)F)cc1 (stereo not given),-1,-4,3,1,34,nt,nt
COCCn1c(SCC(=O)Nc2ccc(OC)cc2)nc2c(oc3ccccc32)c1=O,21,nt,3,nt,99*,15,nt
CC(C)CCN1C(=O)CC(NNC(=O)c2ccc(S(=O)(=O)N3CCCC3)cc2)C1=O (stereo not given),-2,-4,-1,-2,21,nt,nt
COc1ccc2[nH]c(C(=O)N/N=C/c3ccc(OC)c(O)c3)cc2c1,13,4,5,29,56*,53*,67*
O=C(O)CCN(CCC(=O)O)S(=O)(=O)c1ccccc1,-2,0,1,-3,23,nt,nt
CC(OC(=O)C1CCN(S(=O)(=O)c2ccc(Cl)cc2)CC1)C(=O)N1CCc2ccccc21 (stereo not given),-4,-5,-2,10,17,nt,nt
Cc1ccccc1C(=O)N1CCN(c2ccc(NC(=O)c3ccc([N+](=O)[O-])o3)cc2)CC1,-1,8,40,1,72*,76*,90*
O=C1CC(c2ccco2)Cc2c1cnn2-c1nc2ccccc2s1 (stereo not given),-2,-2,0,-2,50*,6,nt
COc1ccc(NC(=O)Cn2nnc(C(=O)NCc3ccccc3)c2N)cc1Cl,4,0,2,0,26,nt,nt
O=C(NC(=S)Nc1cccc(O)c1)c1ccco1,4,-4,7,3,-20,nt,nt
COc1cccc(N(C(=O)c2ccco2)c2nc(-c3sc(NC(=O)c4ccco4)nc3C)cs2)c1,10,-3,5,17,74*,49*,62*
NC(=S)NNC(=O)c1ccccc1Cl,-1,3,0,18,5,nt,nt
COc1ccccc1NC(=O)Cn1nnc(C(=O)Nc2ccccc2)c1N,-1,1,-1,1,-5,nt,nt
COc1ccc(OC)c2sc(N(CCCN(C)C)C(=O)c3ccc(S(=O)(=O)N4CCc5ccccc5C4)cc3)nc12,-10,nt,-9,nt,99*,100*,1
O=C(Nc1ccc([N+](=O)[O-])cc1)Nc1ccc(Cl)cc1F,5,-7,2,1,87*,91*,73*
COc1ccc(C(=O)Nc2ccccc2C(=O)NC(C(=O)NCc2ccco2)C(C)C)cc1 (stereo not given),-3,8,1,2,74*,-9,nt

# Bioassay records: PubChem, several laboratories
